“Also recorded” adds a separate entry of the source.
Assays:
[1] = test system: Aβ; details: cited from earlier work
[2] = test system: Aβ^(26TOAC); assay: EPR of Aβ^; assay type: binding; details: apoE 30 μM; 40 μM Aβ (1 part Aβ^(26TOAC) to 3 parts native Aβ(1-40)), scanned immediately after introduction into aqueous buffer
[3] = test system: AβO; assay: EPR of position 264 spin-labeled apoE with HDL or VLDL, with or without AβO; assay type: binding; details: for EPR response to AβO in presence of HDL / VLDL: apoE 30 μM, HDL or VLDL 850 mg/dL, oligomeric Aβ(1-40) 100 μM, one hour at 37 °C; for EPR response to HDL / VLDL without AβO: apoE spin-labeled at 264, HDL or VLDL, Supplemental Figure S2
How it was run: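 Human apoE isoforms (Cys at 264) expressed in E. coli BL21(DE3)AI, purified from inclusion bodies in 8 M urea, labeled with MTS-SL and refolded into PBS pH 7.4. HDL or VLDL came from postprandial human plasma by ultracentrifugation. […] Samples were incubated, then run as X-band EPR (loop-gap resonator, sealed quartz capillary), with vehicle controls.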

[4] = test system: VLDL and HDL; details: ref [10]; cited from earlier work
[5] = test system: Aβ fibrils; details: in vitro; ref [19]; cited from earlier work
[6] = Circular dichroism of spin-labeled apoE; assay type: physicochemical; details: spin-labeled W264C apoE4 vs wt apoE4; Supplementary Material
[7] = test system: neuronal death / neurite outgrowth; details: independent of Aβ; ref [15]; cited from earlier work
[8] = test system: N2a cells; assay: MTT cytotoxicity assay; assay type: cell-based; details: oligomeric peptide, one day after addition
[9] = Atomic force microscopy of oligomers; assay type: physicochemical

## E3-like protein: apoE3-like protein: R112->S mutation in the apoE4-W264C template
[1]; E3-like mutant (Cys112→Ser) relative to apoE4, ref [29]
  propensity to form SDS-resistant complex with Aβ: higher (relative to apoE4) propensity to form an SDS-resistant complex with Aβ
[2]
  effect of apoE on the Aβ^(26TOAC) EPR spectrum: Only the E3-like protein induces a broadening of the Aβ^(26TOAC) spectra
[3]
  EPR response to AβO in presence of HDL / VLDL: the influence of AβO on the E3-like protein is clearly greater in the presence of HDL
  EPR response to HDL / VLDL without AβO: becomes more ordered; where the spectra of spin-labeled 264 are similarly broadened by HDL and VLDL

## apoE4: h_apoE4 protein containing the W264->Cys (apoE4-W264C) substitution
[1]; in vitro, ref [13]
  association with Aβ, SDS-resistant apoE-Aβ on gels: higher apoE4 association in vitro
[1]; lipid-free apoE, ref [14],[19]
  affinity of lipid-free apoE4 for Aβ vs apoE3: binds Aβ with a higher affinity than apoE3 and promotes fibrillization of Aβ
[2]
  effect of apoE on the Aβ^(26TOAC) EPR spectrum: produces a spectrum that is identical to TOAC-labeled sample added to PBS alone; also recorded: had no significant effect on the Aβ^(26TOAC) spectrum
[4]
  lipoprotein preference: preference of E4 to bind VLDL over HDL
[5]
  stimulation of Aβ fibril assembly: in vitro assembly of Aβ fibrils is stimulated by apoE, and more so by the E4 isoform
[6]
  CD analysis of spin-labeled protein: indistinguishable from wt apoE4
[3]
  EPR response to AβO in presence of HDL / VLDL: slightly stronger binding effect of apoE4 to AβO in the presence of VLDL than HDL
  EPR response to HDL / VLDL without AβO: shows little change with HDL, and a slight increase in amplitude with VLDL
[7]
  neuronal death: induces neuronal death and forms large fibril-like assemblies

## Aβ(1-40): native Aβ(1-40) peptide (Bachem Cat # 1194.0001)
[8]
  cell death: 60-75%

## AβO: soluble Aβ oligomer
[9]; AFM, AβO 50 μM, on mica surface
  time to formation of fibrillar aggregates after spotting: ≤ 1 min
[9]; AFM, set of 11, assuming simple spherical particle
  average volume of initial AβO species: 203 ± 26 nm^3
[9]; efficient packing of the peptide in the particle is unlikely
  upper limit of oligomer size: ≤ 30 -mer
[9]; estimated from AFM volume, if packed similar to a globular protein
  protein mass of AβO particle: ~ 160 kD

Source: PMC3016465 (Proteins, 2011)
